MT1-MMP act inh = MT1-MMP (human) activation inhibition; GFP/RFP ratio change, % at 20 µM; HT1080 RFP-PRO-GFP cells, GFP/RFP ratio fluorescence, overnight; percent of plate control window, DMSO zero; P50281; 360,000 tested, 0.061% active;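 active = GFP/RFP ratio change of at least 30% with cell ATP level not reduced by more than half and red fluorescence within 50% of control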
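Assay system: RFP-PRO-GFP reporter HT1080 cells; read-out basis: GFP/RFP fluorescence ratio; benchmarks: DMSO wells and RFP-L50D-GFP cells; doses: 20 µM single dose, 1% DMSO; schedule: overnight cell settling, then overnight compound exposure, 37 °C, 5% CO2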
CendR NRP1 mod = alters CendR peptide binding to human NRP-1 | inhibition, % at 25 µM | FAM-RPARPAR peptide binding to NRP-1, fluorescence polarization | AID 602438 | 360,000 tested, 0.85% active;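 active = inhibition or corrected inhibition above about 18%, plus a signal ratio from 0.5 to 1.5, limit read from the data, passing the limit was not always enough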
Myeloid diff MLP = compounds promoting myeloid differentiation | ER-HoxA9 myeloid progenitors, lysozyme-GFP differentiation, flow cytometry | calls only at 10 µM | 360,000 tested, 1% active | AID 624256;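 active = normalized GFP-positive differentiation at or above the plate's own cutoff, the solvent-only control mean plus 3 SD; inconclusive = no clear call, values can overlap the other calls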;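 also: cells exposed to compound for four days before flow analysis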
SENP1 FRET inh = SENP1 (human) catalytic domain inhibition | recombinant SENP1 catalytic domain, CyPet-SUMO1-YPet FRET cleavage | inhibition, % at 10 µM | 360,000 tested, 0.21% active;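 active = inhibition at least 30% at 10 µM, raw YFP signal under a set limit, fluorescence ratio 0.5 to 1.5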
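Assay system – human recombinant His6-tagged SENP1 catalytic domain enzyme · Input – SENP1 enzyme, 20 pM final · Buffer or medium – Tris pH 8 buffer plus EDTA, NaCl, BME, BSA, NP40, catalase · Schedule – 50 min reaction at room temperature · Technique – FRET read of cyan and yellow fluorescence · Control set – no-enzyme wells low, DMSO-plus-enzyme wells high control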
DAGLB inh = diacylglycerol lipase beta (human) inhibition. HEK293T DAGLB membrane lysate, EnzChek fluorogenic substrate. inhibition, % at 5.17 µM. 340,000 tested, 0.059% active; in the data active = inhibition above about 34%
Target sequence (Q8NCG7 whole entry, looked up): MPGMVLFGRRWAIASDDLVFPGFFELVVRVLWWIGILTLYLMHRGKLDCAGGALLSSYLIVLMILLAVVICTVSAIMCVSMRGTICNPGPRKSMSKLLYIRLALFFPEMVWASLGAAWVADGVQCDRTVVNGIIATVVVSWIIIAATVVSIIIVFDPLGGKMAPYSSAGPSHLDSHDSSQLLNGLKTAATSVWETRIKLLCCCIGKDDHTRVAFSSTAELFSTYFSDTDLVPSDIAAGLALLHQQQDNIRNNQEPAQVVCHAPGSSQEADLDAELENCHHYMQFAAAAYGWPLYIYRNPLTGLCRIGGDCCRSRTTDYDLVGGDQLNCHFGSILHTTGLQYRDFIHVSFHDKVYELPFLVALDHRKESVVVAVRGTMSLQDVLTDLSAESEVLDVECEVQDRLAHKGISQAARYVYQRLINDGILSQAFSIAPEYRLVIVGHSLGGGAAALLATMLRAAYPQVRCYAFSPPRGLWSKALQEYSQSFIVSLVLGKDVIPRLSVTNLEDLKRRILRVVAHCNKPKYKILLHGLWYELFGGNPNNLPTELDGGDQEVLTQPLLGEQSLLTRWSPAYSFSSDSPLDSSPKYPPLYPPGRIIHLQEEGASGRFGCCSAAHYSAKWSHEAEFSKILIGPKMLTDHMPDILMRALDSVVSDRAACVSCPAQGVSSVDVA
beta cell repl = MIN6 beta-cell proliferation induction | MIN6 cells proliferation, ATPlite luminescence, 48 h; cells starved in 0.2% serum; 100% = growth in 10% serum | proliferation, % at 10 µM | 330,000 tested, 0.29% active | AID 2380;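 active = compounds whose signal lies at least 3.5 SD above the mean of all wells on their plate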
Numbers stand for hits; n = inactive; u = inconclusive; x = not tested or not shown; + = active, no number; ! = not active in a repeat. Shown are actives, neighbours in structure and some others; about 2.4% of the full set was active somewhere.

SMILES | MT1-MMP act inh | CendR NRP1 mod | Myeloid diff MLP | SENP1 FRET inh | DAGLB inh | beta cell repl
CC(=Nc1ccccc1)C1=C(O)CSC1=O | n | n | n | n | n | n
O=C1NCC(O)=C1C=NCCCO | n | n | n | n | n | n
Cc1nn(-c2ccccc2)c(N)c1Sc1ccc([N+](=O)[O-])cc1 | n | 44 | n | n | n | n
CCC(C)Sc1cccc(-c2nc3cc(C)ccn3c2NC2CCCCC2)c1 (stereo unspecified) | n | n | +! | n | n | n
COc1ccc(N2CCN(C(=O)c3ccc(NC(=O)C4=CSCCO4)cc3)CC2)cc1 | n | 36 | n | n | n | n
COCCNC(=O)/C(C#N)=C/c1cc(C)n(-c2ccc(C)cc2)c1C | n | 26.6 | n | n | n | n
COC(=O)C1=C(C)N(Cc2ccccc2)C(=NCc2cc(OC)c(OC)c(OC)c2)N[C@H]1c1ccccc1 | x | x | x | x | n | n
Cc1ccc(CNC(=O)CNS(=O)(=O)c2ccc(Br)s2)cc1 | n | n | n | n | n | n
Cc1ccc(NC(=O)c2ccc(COc3ccccc3[N+](=O)[O-])o2)nc1 | n | n | + | n | n | n
N#C/C(=C\c1ccc(OCc2ccccc2)cc1)C(=O)Nc1nc2c(s1)CCN(Cc1ccccc1)C2 | n | n | n | n | n | n
Cc1cc(C)c2cc(C#N)c(N3CCCN(C(=O)c4cnccn4)CC3)nc2c1 | n | n | + | n | n | n
Cc1ccccc1NC(=O)n1ncc2cc(Cl)ccc21 | n | n | n | n | n | n
O=C(NCCN1CCOCC1)c1cc2sccc2n1Cc1ccc(Cl)cc1 | n | n | + | n | n | n
O=C(NCc1ccccc1)C1=C[C@H](C2CC2)C[C@H](OCCCCO)O1 | n | n | n | n | n | n
COc1ccc(C2=Nn3c([n+](C)c4ccccc43)SC2)cc1 | n | n | u | n | n | n
Cc1ccc(OC(C)C(=O)Nc2ccccc2C(=O)N2CCN(C)CC2)cc1 (stereo unspecified) | n | 20 | n | n | n | n
CCc1ccc(NC(=S)N2CCNC(=O)C2CC(=O)OC)cc1 (stereo unspecified) | n | n | n | n | n | n
O=C(NCCC(=O)N1CCCC(C(F)(F)F)C1)c1ccc(Br)cc1 (stereo unspecified) | n | 28 | n | n | n | n
Cn1ncc(Cl)c1C(=O)NC1C2CC3CC(C2)CC1C3 (stereo unspecified) | n | n | n | n | n | n
CC[C@@H]1C(c2ccccc2)=NN(c2ccccc2)[C@H]1C(=O)N1CCOC1=O | n | n | + | n | n | x
Cc1c(C)c2ccc(OCC(=O)N3CC[C@@]4(O)CCCC[C@H]4C3)c(C)c2oc1=O | n | n | n | n | n | n
O=c1[nH][nH]cc1C=Nc1ccccc1Cl | n | n | n | n | n | n
O=C(O)C1OC1(c1ccccc1Cl)c1ccccc1Cl (stereo unspecified) | n | 24 | n | n | n | x
Cc1ccc(S(=O)(=O)N2CCN(C(=O)CCC(=O)Nc3ccc(F)cc3F)CC2)cc1 | n | n | n | n | n | n
COc1ccc(CN(C)C(=O)CNC(=O)c2sc3ccccc3c2Cl)c(OC)c1OC | n | 45.8 | n | n | n | x
SMILES | MT1-MMP act inh | CendR NRP1 mod | Myeloid diff MLP | SENP1 FRET inh | DAGLB inh | beta cell repl
COc1cccc(CN(C)C(=O)CN2C(=O)NC(c3ccccc3)(c3ccccc3)C2=O)c1OC | n | n | n | n | n | n
C[n+]1c2n(c3ccccc31)N=C(c1ccc(Cl)cc1)CS2 | n | n | + | n | n | n
CCN1/C(=C/c2ccc3ccccc3[n+]2CC)C=Cc2ccccc21 | n | n | u | 63 | n | n
Cc1ccc(S(=O)(=O)c2ncccc2N)cc1 | n | 56 | x | n | n | n
CN(C(=O)COC(=O)c1ccc(Cl)c(S(=O)(=O)N2CCCCC2)c1)C1(C#N)CCCCC1 | n | n | n | n | n | n
CC(=O)N1CCN(C(=O)c2ccc(NS(=O)(=O)c3ccc4c(c3)OCCO4)cc2)CC1 | n | n | x | n | n | n
CN(C)c1ccc(/C=C/c2nc3ccccc3s2)cc1 | n | n | + | n | n | n
CCOc1cccc(-c2c(C(=O)N/N=C/c3ccsc3)nnn2-c2nonc2N)c1 | n | n | n | n | n | n
O=C1CCCC[C@@H](CO)[C@H](O)C[C@H](c2ccccc2)O1 | n | n | n | n | x | x
O=C(Cn1c(NCCCO)nc2ccccc21)c1ccc(Cl)cc1Cl | n | n | n | n | n | n
O=C(NCc1ccncc1)C12CC3CC(CC(Cl)(C3)C1)C2 | n | n | n | n | n | n
CC(OC(=O)c1nc(Cl)ccc1Cl)C(=O)c1ccccc1 (stereo unspecified) | n | n | n | n | n | n
CCN1CCN(c2ncc(C(=O)Nc3cc(Cl)c(OC)cc3OC)c3ccccc23)CC1 | n | n | n | n | n | x
COC(=O)c1[nH]c2c(c1C)C(=O)CC(c1cc(OC)ccc1OC)C2 (stereo unspecified) | n | n | + | n | n | n
O=C(c1ccccc1)c1ccccc1C(=O)N1CCN(Cc2ccccc2F)CC1 | n | n | n | n | n | n
O=c1c(-c2nc3ccccc3s2)cccn1Cc1ccccc1 | n | n | + | n | n | n
CC(C)NC(=O)C1(C)CN(S(C)(=O)=O)CC(=O)N1C1CCN(Cc2ccccc2)CC1 (stereo unspecified) | n | n | n | n | x | x
N#Cc1c(C(F)(F)F)cc(-c2ccco2)nc1SCc1ccccn1 | n | n | + | n | n | n
Cc1ccc(NC(=O)CN(C)CC(=O)Nc2ccc3c(c2)OCO3)cc1 | n | 22 | n | n | n | x
COC(=O)COc1ccc(S(=O)(=O)N2CCN(c3ccc(F)cc3)CC2)cc1 | n | n | n | n | n | n
CCOc1ccc(N=C2NC(=O)S/C2=C\c2ccc(N(C)C)cc2)cc1 | n | n | + | n | n | n
Cc1cc(NC(=O)CSc2nc(N)c(NC(=O)c3ccc(F)c(F)c3)c(=O)[nH]2)no1 | n | 23 | n | n | n | n
CN(C)c1ccc(CNC(=O)C2CCN(S(=O)(=O)c3ccc4c(c3)CCCC(=O)N4)CC2)cc1 | n | n | + | n | n | n
CN(C)CCOC(=O)C1(c2ccccc2)CCOCC1 | n | 24.4! | n | n | n | n
CNC(=O)CSc1nnc(C(C)C)n1C | n | n | n | n | n | n
Cc1ccc(NC(=S)NC2CCCCC2)cc1S(=O)(=O)N(C)C | n | n | n | n | n | n
CCCCCCSc1ccc(-c2nc3ccc(Cl)cn3c2NC2CCCCC2)cc1 | n | n | + | n | n | n
COc1ccc(OC)c(CNc2ccc3c(c2)CCC3)c1 | n | n | + | n | n | n

Screens deposited in PubChem BioAssay by several laboratories.
